The subject of assay [1] is Mycolicibacterium smegmatis. The experiment in a line: Antimicrobial activity against Mycobacterium smegmatis MC2 155 ATCC 700084 at 125 mg/L after 72 hrs by MTT assay in presence of EtBr. It counts as functional. Background: Tetrazolium dyes change colour on reduction, which living cells bring about.
In assay [2] the test system is Mycolicibacterium smegmatis MC2 155. As to the kind of experiment: Inhibition of multidrug resistance efflux pump in Mycobacterium smegmatis MC2 155 ATCC 700084 assessed as EtBr accumulation at 31.5 mg/L measured every 3 mins interval for 45 mins by fluorometric method. In a few lines: (§1)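 Cells are grown in 7H9/OADC at 37 °C to OD600 0.8, then pelleted and exposed to EtBr with test compound. Verapamil, reserpine, CCCP and DMSO serve as controls. EtBr fluorescence (excitation 530 nm, emission 600 nm) is read every 3 min for 45 min in a microplate spectrofluorimeter. Test concentrations are fractions (1/2, 1/4, 1/8) of each compound's MIC.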

Assay [3] deals with Mycolicibacterium smegmatis. As to the kind of experiment: Antimicrobial activity against Mycobacterium smegmatis MC2 155 ATCC 700084 at 62.5 mg/L after 72 hrs by MTT assay in presence of EtBr. It counts as functional.
The subject of assay [4] is Mycolicibacterium smegmatis MC2 155. As to the kind of experiment: Inhibition of multidrug resistance efflux pump in Mycobacterium smegmatis MC2 155 ATCC 700084 assessed as reduction in EtBr MIC at 125 mg/L by MTT assay relative to control.
Assay [5] has the same test system. As to the kind of experiment: Inhibition of multidrug resistance efflux pump in Mycobacterium smegmatis MC2 155 ATCC 700084 assessed as EtBr accumulation at half concentration of MIC measured every 3 mins interval for 45 mins by fluorometric method. Put shortly: as §1
For assay [6] the test system is unchanged. As to the kind of experiment: Inhibition of multidrug resistance efflux pump in Mycobacterium smegmatis MC2 155 ATCC 700084 assessed as EtBr accumulation at 31.5 mg/L measured every 3 mins interval for 45 mins by spectrofluorometric method. In a few lines:
as §1

Assay [7] concerns Mycolicibacterium smegmatis. As to the kind of experiment: Antimicrobial activity against Mycobacterium smegmatis MC2 155 ATCC 700084 after 72 hrs by MTT assay. It counts as functional. The note with it: MC2 155 ATCC 700084, 72 h.
For assay [8], the system named is Mycolicibacterium smegmatis MC2 155. As to the kind of experiment: Inhibition of multidrug resistance efflux pump in Mycobacterium smegmatis MC2 155 ATCC 700084 assessed as reduction in EtBr MIC at 62.5 mg/L by MTT assay relative to control.
Assay [9] has the same test system. The experiment in a line: Inhibition of multidrug resistance efflux pump in Mycobacterium smegmatis MC2 155 ATCC 700084 assessed as reduction in EtBr MIC at 16 mg/L by MTT assay relative to control.
Assay [10] has the same test system. The experiment in a line: Inhibition of multidrug resistance efflux pump in Mycobacterium smegmatis MC2 155 ATCC 700084 assessed as EtBr accumulation at 12.5 mg/L measured every 3 mins interval for 45 mins by fluorometric method. In a few lines: as §1
Assay [11] has as its system Mycolicibacterium smegmatis. The experiment in a line: Antimicrobial activity against Mycobacterium smegmatis MC2 155 ATCC 700084 at 16 mg/L after 72 hrs by MTT assay in presence of EtBr. It counts as functional.
In assay [12] the test system is Mycolicibacterium smegmatis MC2 155. The experiment in a line: Inhibition of multidrug resistance efflux pump in Mycobacterium smegmatis MC2 155 ATCC 700084 assessed as EtBr accumulation at 128 mg/L measured every 3 mins interval for 45 mins by fluorometric method. In a few lines: as §1
Assay [13] relates to Mycolicibacterium smegmatis. As to the kind of experiment: Antimicrobial activity against Mycobacterium smegmatis MC2 155 ATCC 700084 at 40 mg/L after 72 hrs by MTT assay in presence of EtBr. It counts as functional.
The test system of assay [14] is Mycolicibacterium smegmatis. As to the kind of experiment: Antimicrobial activity against Mycobacterium smegmatis MC2 155 ATCC 700084 at 31.2 mg/L after 72 hrs by MTT assay in presence of EtBr. It counts as functional.
Assay [15] concerns Mycolicibacterium smegmatis MC2 155. The experiment in a line: Inhibition of multidrug resistance efflux pump in Mycobacterium smegmatis MC2 155 ATCC 700084 assessed as reduction in EtBr MIC at 31.2 mg/L by MTT assay relative to control.
Assay [16] concerns Mycolicibacterium smegmatis. The experiment in a line: Antimicrobial activity against Mycobacterium smegmatis MC2 155 ATCC 700084 at 80 mg/L after 72 hrs by MTT assay in presence of EtBr. It counts as functional.
The test system of assay [17] is Mycolicibacterium smegmatis MC2 155. As to the kind of experiment: Inhibition of multidrug resistance efflux pump in Mycobacterium smegmatis MC2 155 ATCC 700084 assessed as reduction in EtBr MIC at 250 mg/L by MTT assay relative to control.

The term MIC denotes the lowest concentration found to suppress growth. Read a high MIC as a need for much substance.

In brackets after ≈: the same amount, converted by molar mass. Activity calls are given as the source filed them. The calls are words filed in the database; no cut-off is given here.

Take `C=CCOc1cccc(/C=C2\COc3cc(O)ccc3C2=O)c1`: the results for the “fractional inhibitory concentration index (FICI)” value in assay [1] and in assay [3] were 0.62 and 0.5, respectively. The result in assay [2], in assay [5] and in assay [6] was Active. Moreover, the fold change (FC) in [4] came to 8; in [8] it was 4. The molecule further registered a minimal inhibitory concentration (MIC) in [7] of 250 µg/mL (≈ 811 µM).
Regarding `N#CC(C#N)=NNc1cccc(Cl)c1` [CARBONYL CYANIDE M-CHLOROPHENYLHYDRAZONE], the fold change (FC) in assay [9] came to 2. For the same molecule, the outcome in assay [10] was Active. Also, in assay [11], the “fractional inhibitory concentration index (FICI)” value was 1.14. This molecule also showed a minimal inhibitory concentration (MIC) in [7] of 25 µg/mL (≈ 122 µM).
As for `COC(=O)[C@H]1[C@H]2C[C@@H]3c4[nH]c5cc(OC)ccc5c4CCN3C[C@H]2C[C@@H](OC(=O)c2cc(OC)c(OC)c(OC)c2)[C@@H]1OC` [RESERPINE], the outcome in assay [12] was Active. In addition, the “fractional inhibitory concentration index (FICI)” value in assay [13] stood at 0.4. Also, inhibition of growth in [7] (MIC) required 256 µg/mL (≈ 421 µM).
`COc1ccccc1/C=C1\COc2cc(O)ccc2C1=O`: the “fractional inhibitory concentration index (FICI)” value in assay [1] is 0.75. Moreover, in [4], the fold change (FC) is 4. In assay [5], the outcome was Active. Besides, the minimal inhibitory concentration (MIC) in assay [7] turned out to be 250 µg/mL (≈ 886 µM).
For the molecule `O=C1/C(=C/c2cccc(Br)c2)COc2cc(O)ccc21`, in assay [1], the “fractional inhibitory concentration index (FICI)” value is 0.75. Besides, the fold change (FC) in assay [4] is 2. In assay [7], this molecule had an MIC of 500 µg/mL (≈ 1510 µM).
For the molecule `O=C1/C(=C/c2cccc(O)c2)COc2cc(O)ccc21`, the “fractional inhibitory concentration index (FICI)” value in assay [1] stood at 0.5. Besides, in assay [4], the fold change (FC) came to 4. Also, the outcome in [5] was Active. In assay [7], this molecule returned an MIC of 500 µg/mL (≈ 1860 µM).
As for `COc1ccc(/C=C2\COc3cc(O)ccc3C2=O)cc1` [BONDUCELLIN], the “fractional inhibitory concentration index (FICI)” value in assay [3] was determined as 0.62; in assay [14] it was 0.5. In addition, in [5], the result was Active. For the same molecule, the fold change (FC) in assay [15] was 4; in assay [8] it was 8. Also, the MIC in [7] is 125 µg/mL (≈ 443 µM).
For `C=CCOc1ccc(/C=C2\COc3cc(O)ccc3C2=O)cc1`, the “fractional inhibitory concentration index (FICI)” value in assay [1] was found to be 0.75. In addition, in assay [4], the fold change (FC) stood at 2. Moreover, the MIC in [7] stood at 250 µg/mL (≈ 811 µM).
In assay [7], `CC[n+]1c(-c2ccccc2)c2cc(N)ccc2c2ccc(N)cc21.[Br-]` [HOMIDIUM BROMIDE] returned a minimal inhibitory concentration (MIC) of 16 µg/mL.
With `C=CCOc1ccccc1/C=C1\COc2cc(O)ccc2C1=O`, the “fractional inhibitory concentration index (FICI)” value in assay [1] is reported as 0.75. Moreover, the fold change (FC) in [4] is 2. The same molecule displayed an MIC in assay [7] of 500 µg/mL (≈ 1620 µM).
`O=C1/C(=C/c2ccc(F)cc2)COc2cc(O)ccc21`: the “fractional inhibitory concentration index (FICI)” value in assay [1] was found to be 0.75. The fold change (FC) in [4] was found to be 4. The result in assay [5] was Active. The molecule also showed a minimum inhibitory concentration (MIC) in assay [7] of 250 µg/mL (≈ 925 µM).
Consider `COc1ccc(CCN(C)CCCC(C#N)(c2ccc(OC)c(OC)c2)C(C)C)cc1OC` (stereo not drawn), for which the “fractional inhibitory concentration index (FICI)” value is 0.552 in assay [16] and 0.63 in assay [13]. This molecule returned a minimum inhibitory concentration (MIC) in assay [7] of 300 µg/mL (≈ 660 µM).
Regarding `O=C1/C(=C/c2ccc(Cl)cc2)COc2cc(O)ccc21`, the “fractional inhibitory concentration index (FICI)” value in [1] came out at 0.75. The fold change (FC) in [4] turned out to be 4. Moreover, in assay [5], the result was Active. Further, in [7], the MIC was 250 µg/mL (≈ 872 µM).
As to `COc1ccc(/C=C2\COc3c(ccc(O)c3OC)C2=O)cc1` [E-8-METHOXYBONDUCELLIN], in [3], the “fractional inhibitory concentration index (FICI)” value was 1. The molecule further registered an MIC in assay [7] of 125 µg/mL (≈ 400 µM). In addition, the fold change (FC) in assay [8] is 2.
`O=C1/C(=C/c2cccc(F)c2)COc2cc(O)ccc21`: the “fractional inhibitory concentration index (FICI)” value in assay [1] is listed as 0.75. In addition, the fold change (FC) in assay [4] amounted to 4. The result in assay [5] was Active. The molecule further showed an MIC in assay [7] of 250 µg/mL (≈ 925 µM).
Consider `O=C1/C(=C/c2ccccc2Br)COc2cc(O)ccc21`, for which, in assay [3], the “fractional inhibitory concentration index (FICI)” value is on record as 1. In addition, the minimal inhibitory concentration (MIC) in assay [7] is 125 µg/mL (≈ 377 µM). The fold change (FC) in [8] was 2.
Consider `O=C1/C(=C/c2ccc(Br)cc2)COc2cc(O)ccc21`, for which, in [1], the “fractional inhibitory concentration index (FICI)” value was determined as 0.75. The fold change (FC) in assay [4] was 2. In [7], this molecule returned an MIC of 500 µg/mL (≈ 1510 µM).
Regarding `COc1ccc(/C=C2\COc3cc(O)cc(O)c3C2=O)cc1`, the fold change (FC) in assay [17] amounted to 4; in assay [8] it was 2.
Regarding `COc1cccc(/C=C2\COc3cc(O)ccc3C2=O)c1`, in [1], the “fractional inhibitory concentration index (FICI)” value was 0.75. Also, in assay [4], the fold change (FC) is 2. The same molecule returned an MIC in [7] of 500 µg/mL (≈ 1770 µM).
As for `O=C1/C(=C/c2ccc(O)cc2)COc2cc(O)ccc21`, the “fractional inhibitory concentration index (FICI)” value in assay [1] was found to be 0.56; in [3], 0.37. In addition, the fold change (FC) in assay [4] is 16; in assay [8], 8. Moreover, the outcome in [5] was Active. The molecule also returned an MIC in [7] of 250 µg/mL (≈ 932 µM).
As for `O=C1/C(=C/c2ccc(C(F)(F)F)cc2)COc2cc(O)ccc21`, in assay [1], the “fractional inhibitory concentration index (FICI)” value is reported as 0.75. Besides, the fold change (FC) in [4] turned out to be 4. Moreover, in assay [7], the lowest concentration to inhibit growth (MIC) was 250 µg/mL (≈ 781 µM).
Regarding `O=C1/C(=C/c2ccccc2F)COc2cc(O)ccc21`, the result in assay [2], in assay [5] and in [6] was Active. Further, the “fractional inhibitory concentration index (FICI)” value in assay [3] is reported as 0.75. This molecule also displayed an MIC in assay [7] of 125 µg/mL (≈ 463 µM). For the same molecule, the fold change (FC) in [8] came to 4.
As for `COc1ccc(/C=C2\COc3c(ccc(O)c3O)C2=O)cc1` [INTRICATINOL], the “fractional inhibitory concentration index (FICI)” value in [3] is listed as 1. Further, the lowest concentration to inhibit growth in [7] (MIC) was 125 µg/mL (≈ 419 µM). The fold change (FC) in assay [8] was 2.
For `O=C1/C(=C/c2ccccc2)COc2cc(O)ccc21`, the “fractional inhibitory concentration index (FICI)” value in assay [1] and in assay [3] was 0.37 throughout. The values for the fold change (FC) in assay [4] and in assay [8] were 8 and 4, respectively. The outcome in assay [5] was Active. This molecule registered a minimal inhibitory concentration (MIC) in assay [7] of 500 µg/mL (≈ 1980 µM).
Consider `O=C1/C(=C/c2ccccc2Cl)COc2cc(O)ccc21`, for which, in assay [3], the “fractional inhibitory concentration index (FICI)” value is 1. This molecule also showed an MIC in assay [7] of 125 µg/mL (≈ 436 µM). The fold change (FC) in assay [8] amounted to 2.
For `O=C1/C(=C/c2cccc(Cl)c2)COc2cc(O)ccc21`, the “fractional inhibitory concentration index (FICI)” value in [1] is reported as 1. Moreover, the fold change (FC) in assay [4] was found to be 2. Also, in [7], the minimum inhibitory concentration (MIC) came out at 250 µg/mL (≈ 872 µM).

The values are drawn from ChEMBL document CHEMBL2406916, “7-Hydroxy-(E)-3-phenylmethylene-chroman-4-one analogues as efflux pump inhibitors against Mycobacterium smegmatis mc² 155” (2013).
